Data set [1] concerns Drosophila. The experiment in a line: Toxicity in wild-type Drosophila assessed as eclosion rate at 100 uM, po via food to female and male flies and measured in F1 generation flies after 15 days. It is filed as organism-based. As to conditions: in vivo, 360 h, time 15 day. The method, boiled down:
(§1)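 Ten virgin female and male Oregon R+ flies crossed on food containing compound (1, 10, 50, 100 or 200 μM), held at 24 ± 1 °C; F1 generation followed 15 days; percent eclosion versus untreated controls; Dunnett's multiple comparisons.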

The test system of data set [2] is Drosophila. Put plainly: Anti-cancer activity in Drosophila harboring UAS-Ras V12 mutant assessed as rescue of third instar larval lethality at 10 to 50 uM, po. It is filed as functional, organism-based. As to conditions: dose 10-50 µM. In a few lines: (§2)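 UAS-RasV12 glial glioblastoma model (repo-GAL4/UAS-RasV12) in Drosophila, with Oregon R+ wild-type flies as control. Flies reared at 24 ± 1 °C on standard corn food containing compound at 10 or 50 μM. Percent of animals at each developmental stage (third instar larva, pupa) scored. Significance by Tukey's multiple comparisons test.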

The subject of data set [3] is Drosophila. Put plainly: Anti-cancer activity in Drosophila harboring UAS-Ras V12 mutant assessed as improvement in third instar larval survivability at 10 to 50 uM, po. The class given is functional, organism-based. The following applies: dose 10-50 µM. In a few lines: as §2
Data set [4] relates to Drosophila. The experiment in a line: Toxicity in wild-type Drosophila assessed as eclosion rate at 1 uM, po via food to female and male flies and measured in F1 generation flies after 15 days. The class given is organism-based. The following applies: in vivo, 360 h, time 15 day. In a few lines:
as §1

Data set [5] relates to Drosophila. Put plainly: Toxicity in wild-type Drosophila assessed as eclosion rate at 10 uM, po via food to female and male flies and measured in F1 generation flies after 15 days. The class given is organism-based. The following applies: in vivo, 360 h, time 15 day. The method, boiled down: as §1
For data set [6], the system named is Drosophila. The experiment in a line: Toxicity in wild-type Drosophila assessed as reduction in eclosion rate at 100 uM, po via food to female and male flies and measured in F1 generation flies after 15 days. The class given is organism-based. The arrangement: scale not given: the % may be the effect or the level left. The following applies: in vivo, 360 h, time 15 day. The method, boiled down: as §1

Data set [7] in a line: Cmax in male Wistar rat at 10 mg/kg, po measured up to 24 hrs by HPLC analysis. It is filed as ADME, organism-based. As to conditions: in vivo. In a few lines:
(§3)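 Overnight-fasted male Wistar rats, 200–250 g, single 10 mg kg−1 p.o. in 0.3% sodium CMC; blood at 0, 0.5, 1, 2, 4, 8, 16, 24 h into heparin tubes; plasma MeOH-extracted, HPLC (MeOH:H2O 85:15, 254 nm) against calibration curve; extravascular non-compartmental analysis; mean ± SD (n = 3).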

Data set [8] in a line: Tmax in male Wistar rat at 10 mg/kg, po measured up to 24 hrs by HPLC analysis. The class given is ADME, organism-based. As to conditions: in vivo. The method, boiled down:
as §3

Data set [9] is described as follows: AUC (0 to 24 hrs) in male Wistar rat at 10 mg/kg, po measured up to 24 hrs by HPLC analysis. It is filed as ADME, organism-based. As to conditions: in vivo. In a few lines:
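Healthy male Wistar rats (200–250 g, n = 5), fasted overnight, given a single oral dose of 10 mg kg−1 in 0.3% sodium CMC. Blood collected under anaesthesia at 0, 0.5, 1, 2, 4, 8, 16 and 24 h into heparinized tubes. Plasma extracted with MeOH and analysed by HPLC (MeOH:H2O 85:15, detection at 254 nm) against a standard calibration curve. Parameters from a non-compartmental extravascular model.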

Data set [10] is described as follows: MRT in male Wistar rat at 10 mg/kg, po measured up to 24 hrs by HPLC analysis. The class given is ADME, organism-based. The following applies: in vivo. The method, boiled down: as §3
For a further data set, the system named is COLO 205. The experiment in a line: Cytotoxicity against human COLO 205 cells assessed as growth inhibition incubated for 48 hrs by SRB assay. As to conditions: COLO 205, 48 h. (In general: In SRB staining, fixed cells bind dye roughly in proportion to their protein.)
A further data set relates to MIA PaCa-2. The experiment in a line: Cytotoxicity against human MIA PaCa-2 cells assessed as growth inhibition incubated for 48 hrs by SRB assay. As to conditions: MIA PaCa-2, 48 h.

Calls of active or inactive are those of the source. The calls are words filed in the database; no cut-off is given here.

On to `Clc1ccc(-c2nnc(CN3CCN(C(c4ccccc4)c4ccc(Cl)cc4)CC3)o2)cc1` (configuration not stated), for which the Activity is < 50% in the data set with Drosophila [1], ~ 92% in the data set with Drosophila [4], ~ 84% in the data set with Drosophila [5] and 41% in the data set on Drosophila [6]. Further, the result in the data set on Drosophila [2] and in the data set on Drosophila [3] was Active. Also, the concentration in data set [7] peaked (Cmax) at 10300 ng/mL. For the same molecule, the Tmax (commonly the time at which the peak concentration occurs) in data set [8] stood at 3 h. For the same molecule, in [9], the AUC is 32.06 µg/mL/h. Moreover, the MRT – broadly, the average time that molecules of a dose stay in the body – in [10] stood at 3.42 h. For the same molecule, the GI50 (commonly the concentration at which growth is held to half of that of the control) in the data set on COLO 205 stood at 1220 nM; in the data set on MIA PaCa-2, 2320 nM.

(Values after ChEMBL document CHEMBL6134766, “Design, synthesis, and evaluation of benzhydrylpiperazine-based novel dual COX-2/5-LOX inhibitors with anti-inflammatory and anti-cancer activity” (RSC Med Chem, 2025).)
